Compound activity as filed in PubChem.
HIV Env fusion – HIV envelope-mediated fusion inhibition; HeLa-JRFL Env/CEM21 cell fusion, luciferase; inhibition, % at 12.3 µM; hit rate 1.1% among 360,000; AID 651610;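 active means mean replicate inhibition score of at least 50 and every replicate individually at or above 50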;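 further: 0% = plate neutral controls and 100% = maraviroc near 300 nM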
FGF22 binding – binders of recombinant human FGF22 by thermal shift. hit rate 1.5% among 340,000. SYPRO orange fluorescence; percent of sucrose octasulfate shift, DMSO zero. Q9HCT0. activity (Tm shift, normalised), % at 9.99 µM;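 active means mean Tm shift, scaled 0 neutral to 100 positive control, at about 1.3% or above, every replicate too, limit read from the data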
Target sequence (Q9HCT0 whole entry, looked up): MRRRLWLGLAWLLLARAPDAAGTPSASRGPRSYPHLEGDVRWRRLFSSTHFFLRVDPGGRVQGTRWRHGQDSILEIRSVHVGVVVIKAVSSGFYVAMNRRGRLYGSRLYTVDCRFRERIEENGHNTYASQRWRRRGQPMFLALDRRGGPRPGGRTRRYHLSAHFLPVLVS
S100A4 MyoIIA – blocks human S100A4 binding to myosin IIA peptide. P26447. S100A4/TAMRA-MyoIIA peptide fluorescence polarization. inhibition, % at 10.7 µM. hit rate 0.14% among 360,000. AID 652163;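 active means mean inhibition of at least 70% across replicates, with every replicate also reaching that level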
Target sequence (P26447 whole entry, looked up): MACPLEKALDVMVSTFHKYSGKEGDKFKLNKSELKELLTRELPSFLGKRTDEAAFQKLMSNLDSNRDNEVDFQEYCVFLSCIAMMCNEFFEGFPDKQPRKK
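Compound dosing: one dose per compound; test system: human S100A4 monomer with TAMRA-labelled myosin IIA peptide; probe or stimulus: TAMRA-labelled myosin IIA heavy-chain peptide probe, 5 nM; medium: HEPES buffer with Ca2+, pH 7.2; schedule: 5 min incubation before reading; benchmarks: neutral control DMSO, positive control TFP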
E-selectin induc – induces E-selectin expression in human endothelial cells. hit rate 0.37% among 260,000. P16581. HUVEC E-selectin immunofluorescence imaging; normalized: neutral wells 0, TNF-alpha wells 100. activation, % at 7.58 µM;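 active means mean E-selectin-positive cell signal at least 10% of the positive control, reached in at least 60% of replicates, without over 20% cell loss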
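Read-out: % PE-positive cells | Test system: HUVEC | Doses: One compound dose added by pin transfer | Buffer or medium: EGM-2 over gelatin coat | Signal: Immunofluorescence imaging | Benchmarks: TNF-alpha, DMSO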
CFTR F508del cor – correctors of CFTR F508del function in bronchial epithelial cells | activity (quench increase), % at 7.58 µM | hit rate 0.36% among 350,000 | CFBE cells, YFP halide quenching; stimulated with forskolin plus potentiator P3; % fluorescence drop versus neutral controls;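 active means mean added fluorescence quench of at least 8% versus neutral control, with both replicates also reaching 8%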;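 further: cells transiently co-express mutant CFTR-F508del with the halide-sensitive YFP; corrector assay measuring rescue of mutant channel to the surface after 24 h compound exposure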
Active calls of the source: *; . = no result shown; [ ] = another dose, or the depositor's remark. Most compounds without a hit are left out; they make up all but 2.7% or so of the library.

SMILES	HIV Env fusion	FGF22 binding	S100A4 MyoIIA	E-selectin induc	CFTR F508del cor
COc1cc(=O)n(C)c2ccccc12	.	0	-3	.	2
C[C@@H]1CCCCO[C@H](CN(C)C(=O)Nc2cccc3ccccc23)[C@@H](C)CN([C@H](C)CO)C(=O)c2cc(NC(=O)Nc3cccc4ccccc34)ccc2O1	-17[16.7 µM]	1.6*	-16	0	1
CCOCCn1c(N2CCN(c3ccccc3)CC2)nc2c1c(=O)[nH]c(=O)n2C	-1	43*	-2	2	0
Cc1ccc2[nH]c3c(c2c1)CCNC3=O	50	1	1	3	0
COc1ccc(NC(=O)NC2(C(=O)N3CCN4CCCC4C3)CCCCC2)cc1 (stereo not given)	-10	0	3	0	0
CS(=O)(=O)c1ccccc1-c1nnc(NC(=O)c2ccc(S(=O)(=O)N3CCCC3)cc2)o1	0	0	8	-1	-2
C[C@H](CO)N1C[C@H](C)[C@H](CN(C)S(=O)(=O)c2ccccc2)Oc2ncc(Br)cc2C1=O	37[16.7 µM]	0	-17	0	-1
C[C@H](CO)N1C[C@H](C)[C@@H](CN(C)S(=O)(=O)c2cn(C)cn2)Oc2ccc(NC(=O)CCC(F)(F)F)cc2C1=O	.	0	1	.	-1
C[C@H](CO)N1C[C@H](C)[C@H](CN(C)S(=O)(=O)c2cccs2)Oc2ccc(NC(=O)Nc3ccc4c(c3)OCO4)cc2CC1=O	99*	0	-1	0	2
O=C(CNc1ccc2ccccc2c1)N/N=C/c1ccc([N+](=O)[O-])o1	-17	43*	17	.	-5
CCCCNC(=O)C[C@@H]1C[C@@]2(C(=O)OC)CC(C)(C)CC=C2N(CCc2ccc(OC)c(OC)c2)C1=O	-4	40*	5	0	-3
COc1ccc(N=N/C(=C\O)C(=O)c2ccco2)cc1	-1	43*	2	.	2
CC12CN3CC(C)(CN(C1)C3c1ccc([N+](=O)[O-])o1)C2=O (stereo not given)	-62	44*	-2	.	2
CCc1ccc(C(=O)COC(=O)C(CCSC)NC(=O)c2ccccc2)cc1 (stereo not given)	2	44*	-13	.	-1
CS(=O)(=O)c1ccc(C(=O)N2CCN(Cc3ccccc3)CC2)cc1	6	0	0	.	-2
Cc1nn(C)c(C)c1N1C(=O)c2cccc3c(N)ccc(c23)C1=O	-12	.	.	3	.
O=C(COC(=O)c1cccs1)NCC1CCCCC1	-1	43*	2	.	-2
COCC1CCN(Cc2nc(-c3ccc(OC)cc3)no2)CC1	2	43*	-1	0	3
c1ccc(-c2nc3c([nH]2)CCc2nonc2-3)cc1	25	0	-3	.	-4
CC(=O)N1[C@H](C(=O)N[C@H](C)c2ccccc2)[C@@H](CO)[C@@H]2Cn3c(cccc3=O)[C@@H]21	.	0	110*	0	4
Cc1ccc2oc(Nc3nc(C)c(C)c(C)n3)nc2c1	-40	0	0	.	-2
CC(C)NC(=O)N1[C@@H]2c3cccc(=O)n3C[C@@H]2[C@@H](CO)[C@@H]1C(=O)N1CCc2ccccc2C1	0[16.7 µM]	0	3	1	.
